Source: the array DNA melting data of Ke et al. (doi:10.1101/2024.01.08.574731)

How the values were obtained:
[1] = folding enthalpy; higher = less favourable; fluorescence melt of hairpins on a sequencing array, two-state fit; conditions: sodium 0.088 M
Outline: (§1)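 Folding enthalpy and melting temperature come from bootstrapped two-state fits to Cy3 fluorescence of library hairpins carrying annealed Cy3 and quencher oligos on a sequenced MiSeq flow cell. Imaging was done in 50 mM Na-HEPES pH 8.0, 25 mM NaCl, stepping by 2.5 °C up to 60 °C, and signals were normalised to pre-quench Cy3 and to control constructs. Results of four replicates were combined by inverse variance, and fitted temperatures were raised by 9.35 °C to match UV melts.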

[2] = melting temperature; fluorescence melt of hairpins on a sequencing array, two-state fit, raised by 9.35 °C to match UV melts; conditions: sodium 0.088 M
Outline: as §1

Row | Sequence | folding enthalpy [1] | Tm [2]
1 | GTGCTCCGAAAGGAACAC (((.(((....))).))) | -46.5 kcal/mol | 52.2 °C
2 | GTGCTCGAAAGAGGACAC ((((((....)))..))) | -15.6 kcal/mol | 49.8 °C
3 | GTGCTCGAAAGAGGTCAC ((((((....)))..))) | -15.8 kcal/mol | 35.5 °C
4 | GTGCTCGAAAGAGTGCAC ((((((....)))..))) | -24 kcal/mol | 48.7 °C
5 | GTGCTCGGAAACGAGCGC (.(((((....))))).) | -19.4 kcal/mol | 64.5 °C
6 | GTGCTCTCGAAAGAGCAC (((..(((....)))))) | -40.3 kcal/mol | 62.6 °C
7 | GTGCTGGGAAACCAACAC (((.(((....))).))) | -36.9 kcal/mol | 44 °C
8 | GTGCTGGGAAACCAGTAC ((.((((....)))).)) | -39.6 kcal/mol | 51.7 °C
9 | GTGCTTACGAAAGTACAC (((..(((....)))))) | -9.43 kcal/mol | 34 °C
10 | GTGCTTGGAAACAAGTAC ((.((((....)))).)) | -32.3 kcal/mol | 49.2 °C
11 | GTGGAAACGAAAGTTCAC (((..(((....)))))) | -19.5 kcal/mol | 33.7 °C
12 | GTGGAACGAAAGTTGCAC (((.(((....))).))) | -40.3 kcal/mol | 56.5 °C
13 | GTGGAAGCGAAAGCTCAC (((..(((....)))))) | -18.8 kcal/mol | 44.3 °C
14 | GTGGAAGGAAACTTCTAC ((.((((....)))).)) | -27.8 kcal/mol | 39.3 °C
15 | GTGGACGAAAGTCACCAC ((((((....)))..))) | -16.4 kcal/mol | 38 °C
16 | GTGGACGAAAGTCCCCAC ((((((....)))..))) | -8.05 kcal/mol | 37.2 °C
17 | GTGGACGAAAGTCGCAC ((((((....))).))) | -15.5 kcal/mol | 50.4 °C
18 | GTGGACGAAAGTCTGCAC ((((((....)))..))) | -15.7 kcal/mol | 40.6 °C
19 | GTGGACGGAAACACCCAC ((((..(....)..)))) | -12.2 kcal/mol | 30.4 °C
20 | GTGGAGCCGAAAGGCCAC (((..(((....)))))) | -13.7 kcal/mol | 50.5 °C
21 | GTGGCACCGAAAGGTCAC (((..(((....)))))) | -14.9 kcal/mol | 42.6 °C
22 | GTGGCAGGAAACTGTCAC (((.(((....))).))) | -41 kcal/mol | 54.3 °C
23 | GTGGCCGAAAGGCAGCAC ((((((....)))..))) | -14.1 kcal/mol | 46.3 °C

Row | Sequence | folding enthalpy [1] | Tm [2]
24 | GTGGCCTCGAAAGAGCAC (((..(((....)))))) | -14.7 kcal/mol | 37.4 °C
25 | GTGGCGGGAAACCGCTAC ((.((((....)))).)) | -19.3 kcal/mol | 58.3 °C
26 | GTGGCTCCGAAAGGACAC (((..(((....)))))) | -14.6 kcal/mol | 47.8 °C
27 | GTGGCTGCGAAAGCACAC (((..(((....)))))) | -11.5 kcal/mol | 47.8 °C
28 | GTGGGAACGAAAGTTCAC (((..(((....)))))) | -34.3 kcal/mol | 54.9 °C
29 | GTGGGAGGAAACTCCTAC ((.((((....)))).)) | -25.1 kcal/mol | 46.8 °C
30 | GTGGGAGGAAACTCCTGC (..((((....))))..) | -17.4 kcal/mol | 37.8 °C
31 | GTGGGAGGAAACTTCCAC ((((.((....)).)))) | -41.1 kcal/mol | 49.2 °C
32 | GTGGGCGAAAGCCCGCAC ((((((....)))..))) | -10.2 kcal/mol | 58.6 °C
33 | GTGGGCGAAAGCCGCAC ((((((....))).))) | -13.8 kcal/mol | 55.4 °C
34 | GTGGGCGGAAACGCCTAC ((.((((....)))).)) | -16.3 kcal/mol | 56.5 °C
35 | GTGGGCGGAAACGCTCAC (((.(((....))).))) | -34.3 kcal/mol | 59.6 °C
36 | GTGGGCGGAAACGCTCGC (.(.(((....))).).) | -21.3 kcal/mol | 49.9 °C
37 | GTGGGGCGAAAGCCCAC (((.(((....)))))) | -12.8 kcal/mol | 62.6 °C
38 | GTGGGGCGAAAGCCTCAC (((.(((....))).))) | -30.2 kcal/mol | 67.6 °C
39 | GTGGGGGGAAACCCTCAC (((.(((....))).))) | -30.3 kcal/mol | 52.6 °C
40 | GTGGGGTCGAAAGACCAC (((..(((....)))))) | -19.2 kcal/mol | 63.1 °C
41 | GTGGTAGAAATACCAC ((((((....)))))) | -36.1 kcal/mol | 53.6 °C
42 | GTGGTAGGAAACCACCAC (((((.(....).))))) | -22.5 kcal/mol | 49.4 °C
43 | GTGGTAGGAAACTACCAC (((((((....))))))) | -54.9 kcal/mol | 61.2 °C
44 | GTGGTAGGAAACTACCGC (.(((((....))))).) | -32.5 kcal/mol | 52.5 °C
45 | GTGGTAGGAAACTACTAC ((.((((....)))).)) | -32.2 kcal/mol | 41.8 °C
46 | GTGGTAGGAAACTATCGC (.(.(((....))).).) | -18.1 kcal/mol | 31.1 °C

Row | Sequence | folding enthalpy [1] | Tm [2]
47 | GTGGTAGGAAACTGCCAC ((((.((....)).)))) | -50 kcal/mol | 54.1 °C
48 | GTGGTATCGAAAGATCAC (((..(((....)))))) | -23.8 kcal/mol | 33.3 °C
49 | GTGGTCCCGAAAGGGCAC (((..(((....)))))) | -14.8 kcal/mol | 42.5 °C
50 | GTGGTCGAAAGACACAC ((((((....))).))) | -26.6 kcal/mol | 50.3 °C
51 | GTGGTCGAAAGACTCCAC ((((((....)))..))) | -13.7 kcal/mol | 38.9 °C
52 | GTGGTCGGAAACGGCCAC ((((.((....)).)))) | -33.7 kcal/mol | 63.5 °C
53 | GTGGTGCGAAAGCAACAC (((.(((....))).))) | -28.8 kcal/mol | 68.9 °C
54 | GTGGTGCGAAAGCACAC (((.(((....)))))) | -11.5 kcal/mol | 53.8 °C
55 | GTGGTGCGAAAGCATCAC (((.(((....))).))) | -30.4 kcal/mol | 67 °C
56 | GTGGTGGCGAAAGCCCAC (((..(((....)))))) | -14.8 kcal/mol | 53.5 °C
57 | GTGGTGGGAAACCATCGC (.(.(((....))).).) | -24.9 kcal/mol | 41.6 °C
58 | GTGGTGGGAAACCGCTAC ((.(.((....)).).)) | -19.3 kcal/mol | 46.7 °C
59 | GTGGTGGGAAACTACCAC (((((.(....).))))) | -43.4 kcal/mol | 52.6 °C
60 | GTGGTTCGAAAGAAGCAC (((.(((....))).))) | -41.7 kcal/mol | 60.1 °C
61 | GTGGTTGGAAACAGCCAC ((((.((....)).)))) | -44.1 kcal/mol | 52.4 °C
62 | GTGGTTGGAAACAGTCAC (((..((....))..))) | -19.4 kcal/mol | 31.2 °C
63 | GTGGTTGGAAACGACCAC (((((.(....).))))) | -41 kcal/mol | 54.7 °C
64 | GTGTAACGAAAGTTTCAC (((.(((....))).))) | -22.9 kcal/mol | 44.9 °C
65 | GTGTACGAAAGTAACAC ((((((....))).))) | -30 kcal/mol | 49.5 °C
66 | GTGTACGAAAGTAACCAC ((((((....)))..))) | -15 kcal/mol | 32 °C
67 | GTGTACGAAAGTAAGCAC ((((((....)))..))) | -21.3 kcal/mol | 33.4 °C
68 | GTGTACGAAAGTAATCAC ((((((....)))..))) | -18.3 kcal/mol | 30.2 °C
